Screening results from PubChem BioAssay.
An excerpt weighted towards active compounds, which were near 1.8% of everything screened.
MC4R antag cAMP: antagonists of human melanocortin 4 receptor (MC4R) | inhibition, % at 6.5 µM | 0.48% of 360,000 active | AID 540295 | MC4R-expressing cells, MTII-stimulated cAMP, LANCE TR-FRET;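 active = inhibition above its plate's cutoff, the mean of tested wells on that plate plus 3 SD, cut at about 29% in these data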;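 also: 0% = Melanotan II alone and 100% = Melanotan II plus saturating MCL0020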
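Assay system: U2OS cells stably expressing human melanocortin 4 receptor (MC4R) / Dosing: 6.5 µM / Timing: compound 30 min, challenge 1 h, detection 1 h / Measured by: Eu-cAMP/anti-cAMP TR-FRET, emission 671 nm / Replicates: singlicate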
AI-2 QS modul: Vibrio harveyi AI-2 quorum sensing modulation; Vibrio harveyi JMH597 AI-2 luminescence/OD600 ratio, 9 h; stronger effect = lower value; strain lacks LuxN and CqsS sensors; 0 = neutral-control median; activity change, % at 7.5 µM; 0.4% of 300,000 active; AID 2094; in the data active = activity change below about -75%, passing the limit was not always enough;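 also: luminescence divided by OD600 gain over 9 h not by final OD600 alone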
MC4R ag barr: human MC4R agonism via beta-arrestin; P32245; U2OS MC4R beta-arrestin complementation, luminescence; percent of melanotan II response, DMSO zero; activation, % at 8.9 µM; 0.98% of 360,000 active;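 active = activation above a per-plate cutoff, the mean activation of sample wells on that plate plus 3 SD, cut at about 8% in these data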
NTR1 agonist: activates human neurotensin receptor 1 | 0.17% of 330,000 active | P30989 | activation, % at 20 µM | NTR1-U2OS beta-arrestin-GFP spot imaging, agonist mode;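 active = activation at or above 40% of the spot to cytoplasm intensity ratio, with at least 20 cells analyzed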;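 also: 0% = DMSO without peptide and 100% = 100 nM NTR1 peptide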
MC4R barr conf: human MC4R beta-arrestin agonism confirmation; shares compounds with MC4R ag barr; U2OS MC4R beta-arrestin recruitment, luminescence; scaled DMSO 0%, Melanotan II 100%; activation, % at 8.9 µM; 31% of 2,400 active; AID 602192;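 active = mean activation across replicates above the hit cutoff set in the earlier primary screen, cut at about 8% in these data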
MOR-DOR barr ag: activates mu-delta opioid heterodimer, MC4R agonist counter-screen; U2OS PathHunter beta-arrestin, beta-gal luminescence; percent of deltorphin B response, DMSO zero; shares compounds with MC4R ag barr; 5.8% of 2,400 active; activation, % at 9.2 µM;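 active = mean activation across replicates exceeds the hit threshold derived in the earlier primary screen, cut at about 18% in these data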;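 also: 100% = deltorphin B at 0.9 µM final and 0% = DMSO alone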
Target sequence (P35372 whole entry, looked up): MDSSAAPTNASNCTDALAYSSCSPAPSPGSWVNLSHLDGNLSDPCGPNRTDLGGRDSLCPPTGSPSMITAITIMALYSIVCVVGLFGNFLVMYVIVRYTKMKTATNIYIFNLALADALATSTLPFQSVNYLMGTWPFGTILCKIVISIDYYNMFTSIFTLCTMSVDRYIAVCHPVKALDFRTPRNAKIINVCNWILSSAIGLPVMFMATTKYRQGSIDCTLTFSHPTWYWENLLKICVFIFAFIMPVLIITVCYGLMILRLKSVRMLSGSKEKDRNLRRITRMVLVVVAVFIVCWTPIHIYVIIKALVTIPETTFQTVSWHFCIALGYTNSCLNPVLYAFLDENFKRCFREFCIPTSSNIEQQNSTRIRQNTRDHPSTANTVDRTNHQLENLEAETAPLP
Target sequence (P41143 whole entry, looked up): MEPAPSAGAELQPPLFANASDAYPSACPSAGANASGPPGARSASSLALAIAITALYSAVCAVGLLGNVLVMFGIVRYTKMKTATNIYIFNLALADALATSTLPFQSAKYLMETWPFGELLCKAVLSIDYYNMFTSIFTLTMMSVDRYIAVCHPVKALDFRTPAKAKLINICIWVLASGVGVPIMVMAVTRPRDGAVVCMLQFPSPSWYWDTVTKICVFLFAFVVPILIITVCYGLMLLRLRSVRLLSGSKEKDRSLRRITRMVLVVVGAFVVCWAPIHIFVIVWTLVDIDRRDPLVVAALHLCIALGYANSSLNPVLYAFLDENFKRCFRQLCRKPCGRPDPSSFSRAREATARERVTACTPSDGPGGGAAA
* = called active by the depositor; nt = not tested or not shown.

SMILES | MC4R antag cAMP | AI-2 QS modul | MC4R ag barr | NTR1 agonist | MC4R barr conf | MOR-DOR barr ag
CNC(=O)/C(C#N)=C/c1ccc(-c2nc3ccccc3s2)o1 | -9.2 | -3.9 | 38.1* | -0.1 | 0.6 | 4.8
C/C(=C\C=C(C#N)C#N)c1cc(C#N)c(N)o1 | -15.1 | 1.6 | 14.1* | -1.3 | 57.0* | 20.2*
CC(=O)Nc1ccc(NC(=O)COC(=O)c2ccccn2)cc1 | -0.6 | 15.2 | -2.4 | 1.5 | nt | nt
Cc1cccc2sc(N(CCCN(C)C)C(=O)c3ccc(Cl)s3)nc12 | -0.1 | 1.6 | 10.5* | 4.9 | 4.3 | 6.1
O=C(CC(=O)NC1CCCCC1)N/N=C/c1ccccc1[N+](=O)[O-] | 4.8 | 5.2 | -0.6 | 0.4 | nt | nt
O=C(Nc1ccc(N2CCCC2)c(Cl)c1)c1ccc([N+](=O)[O-])cc1 | 2.7 | 45.4 | 20.6* | 0.3 | 6.0 | 8.7
OCC[C@H]1C[C@@H](O)[C@H](O)[C@@]2(CCc3ccccc3O2)O1 | 10.5 | nt | -1.9 | -2.9 | nt | nt
CCc1nnc(NC(=O)CSc2ncnc3scc(-c4ccc(C)cc4)c23)s1 | 12.5 | -3.3 | 11.4* | 6.8 | 13.6* | 4.0
O=C(CCl)N(Cc1ccccc1)c1ccccc1 | -0.1 | 8.4 | 19.7* | -0.6 | 14.9* | 18.2*
CCOC(=O)c1cnc2cc(-c3ccc(C)cc3)nn2c1C | 1.9 | nt | -0.7 | nt | nt | nt
COc1ccccc1NS(=O)(=O)c1cccc(NC(=O)Nc2ccccc2)c1 | 8.4 | -5.1 | -0.3 | 7.6 | nt | nt
CC(=O)N(c1ccccc1)C1CCCC1 | 1.6 | 5.1 | 0.3 | 2.6 | nt | nt
Oc1ccccc1-c1nc(NCc2ccccc2)c2ccccc2n1 | 1.8 | 5.7 | 12.3* | 10.7 | 8.0 | 5.2
Cc1ccccc1N(C(=O)c1ccccn1)C(C(=O)NCc1ccccc1)c1cccnc1 (stereo not given) | 9.1 | 9.6 | -2.6 | -0.5 | nt | nt
CCCCOC(=O)Nc1nnc(/C=C/c2ccc(OC)cc2)s1 | 5.3 | -3.6 | 21.1* | -0.3 | 6.8 | 6.8
COC(=O)c1cc(OC)c(OC)cc1NC(=O)Nc1cccc(C(C)=O)c1 | 14.8 | 15.0 | -1.2 | 1.5 | nt | nt
CSCCC(NC(=O)c1ccc(Cl)cc1)C(=O)OCC(=O)NCc1ccco1 (stereo not given) | 21.6 | 13.0 | -1.6 | -0.1 | nt | nt
COc1ccc(CNC(=O)CN2C(=O)NC(C)(c3cccc(Br)c3)C2=O)cc1 (stereo not given) | -0.8 | 2.1 | -1.6 | -0.3 | nt | nt
Cc1cc2oc(=O)ccc2cc1[N+](=O)[O-] | -1.4 | -3.5 | -0.3 | 3.6 | nt | nt
O=Nc1c2cc3ccccc3[nH]c-2c2ccccc12 | -1.3 | nt | 10.3* | nt | 6.7 | 10.6
CCOC(=O)C1CCN(C(=O)C2CCN(S(=O)(=O)c3cccc4nsnc34)CC2)CC1 | -4.6 | 6.7 | -2.7 | 0.1 | nt | nt
O=C(CS(=O)c1ccc(Br)cc1)N1CCOCC1 (stereo not given) | -0.6 | 31.6 | 0.1 | -0.6 | nt | nt
COc1ccc(NC(=O)CC(c2ccc(F)cc2)c2ccc(OC(C)C)cc2)cc1 (stereo not given) | 8.8 | 3.8 | 15.4* | 3.0 | 7.2 | 3.3
Cn1nc(C(=O)OCC(=O)Nc2ccccc2OC(F)F)c2ccccc2c1=O | 1.6 | nt | 0.1 | 1.9 | nt | nt
CC(C)NC(=O)c1cc(C(=O)c2cc(Cl)ccc2O)coc1=N | -3.3 | 0.7 | -1.1 | 0.7 | nt | nt
SMILES | MC4R antag cAMP | AI-2 QS modul | MC4R ag barr | NTR1 agonist | MC4R barr conf | MOR-DOR barr ag
O=C(Nc1cc(Cl)ccc1Cl)c1ccc(OC(=O)c2ccco2)cc1 | -1.2 | 11.8 | 12.6* | 3.4 | 4.4 | 6.8
COc1ccc(-c2nn(Cc3ccccc3)cc2C(=O)N2CCN(c3ncccn3)CC2)cc1OC | 7.0 | nt | -0.3 | -1.6 | nt | nt
Cc1ccc(O)c(C(=O)/C=C/c2ccc3c(c2)OCCO3)c1 | -1.5 | 2.6 | 21.7* | 4.6 | 20.5* | 4.0
O=C(COc1ccc(Cl)cc1)N1CCN(C(=O)c2ccccc2F)CC1 | 7.1 | 33.6 | -0.3 | -0.9 | nt | nt
O=C(Nc1ccccc1OC(=O)c1ccc(Cl)cc1)c1ccc(Cl)cc1 | 10.5 | 38.4 | 35.5* | 4.6 | 8.1 | 2.6
CCCC1(c2ccccc2)NC(=O)N(CC(=O)Nc2cc(C)ccc2OC)C1=O (stereo not given) | 3.9 | 22.7 | -2.5 | 0.7 | nt | nt
